Screening data deposited in PubChem by several laboratories.
PKD1 inh: inhibitors of human PKD1 kinase, biochemical, fluorescence polarization. Serine/threonine-protein kinase D1 (Homo sapiens), Q15139. PKD1 kinase fluorescence polarization assay. inhibition, % (concentration not given with the values). 200,000 compounds, 0.056% hits; in the data active = inhibition above about 50%
ROMK mod: ROMK potassium channel modulators, primary screen, cell-based, thallium flux, MLSMR library; 130,000 compounds, 2% hits; Tet-inducible ROMK, thallium flux fluorescence; actives lie on both sides; B-score at 10 µM; ATP-sensitive inward rectifier potassium channel 1 (Homo sapiens), P48048; AID 1918, 2009;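 active = signal ratio slope over the read window, or its plate-corrected B-score, at least 3 SD from the plate mean, either direction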;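 also: B-score of the F/F0 ratio slope over 7 to 12 s after thallium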
Target sequence (P48048 whole entry, looked up): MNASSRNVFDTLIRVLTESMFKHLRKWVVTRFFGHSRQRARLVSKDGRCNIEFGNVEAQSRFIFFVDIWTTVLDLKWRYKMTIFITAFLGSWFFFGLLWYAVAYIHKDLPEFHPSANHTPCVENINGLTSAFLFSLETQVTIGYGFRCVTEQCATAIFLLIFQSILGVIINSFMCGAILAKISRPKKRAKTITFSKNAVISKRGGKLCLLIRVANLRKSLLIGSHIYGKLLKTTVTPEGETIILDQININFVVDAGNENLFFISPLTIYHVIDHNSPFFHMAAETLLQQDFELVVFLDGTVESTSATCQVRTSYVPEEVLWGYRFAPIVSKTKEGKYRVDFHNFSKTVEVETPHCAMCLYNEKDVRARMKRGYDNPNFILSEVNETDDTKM
KCC2 mod: KCC2 cotransporter modulators, thallium flux, primary screen, cell-based, HEK293 KCC2, FluoZin-2 fluorescence, MLSMR | KCC2 cells, thallium flux FluoZin-2 fluorescence | B-score of Tl+ flux slope (higher = more flux/activation; lower = inhibition) at 10 µM | 190,000 compounds, 2.2% hits;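 active = thallium flux slope and its plate-corrected score both differing from the plate sample mean at a set confidence after two filtering rounds, in either direction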;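 also: slope of fluorescence scaled to starting intensity during 10 to 20 s after thallium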
DTT redox prof: compounds producing H2O2 with reducing agent – biochemical, NIH compound library profiling, artefact control for MLSCN library redox annotation, primary screen. activation, % at 10 µM. 200,000 compounds, 0.03% hits. AID 878, 2007. DTT-dependent redox cycling H2O2, phenol red/HRP absorbance; 100% = 100 µM peroxide control, 0% = buffer;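 active = activation of at least 50% relative to the plate's high and low controls in the primary single-dose screen; inactive = activation below 50%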;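 also: compound incubated with DTT at 0.8 mM final as the reducing agent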
Mdm2 ligase inh: MDM2-luciferase reporter signal enhancers, primary screen, MDM2 E3 ligase inhibitor project, cell-based, luminescence, 1536-well; 210,000 compounds, 0.11% hits; cell-based MDM2 ubiquitination luciferase reporter, 2 h; 0 = plate control, 100 = twice control, blank-subtracted; signal enhancement, % at 5 µM; AID 1230, 2008; E3 ubiquitin-protein ligase Mdm2 (Homo sapiens), Q00987;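 active = signal enhancement of 30% or more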;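 also: luminescence tracks abundance of the self-degrading MDM2-luciferase fusion protein; higher signal means inhibition of MDM2 E3 ligase activity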
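Assay system: stable mammalian line carrying autodegrading MDM2–luciferase fusion reporter; amount: 2000 cells seeded into each well; buffer or medium: DMEM; benchmarks: plate control and blank wells; signal: luciferase luminescence; timing: 2 h compound exposure at 37 °C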
p97 ATPase inh: inhibitors of human p97 ATPase, primary screen, biochemical | AID 1481, 2009 | recombinant p97 ATPase, Kinase-Glo ATP luminescence, 3 h | Transitional endoplasmic reticulum ATPase (Homo sapiens), P55072 | inhibition, % at 8 µM | 220,000 compounds, 0.42% hits; in the data active = inhibition above about 15%;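 also: 0% = DMSO vehicle and 100% = wells lacking enzyme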
KCC2 sec1: KCC2 modulators in sodium-free buffer, confirmation, cell-based, HEK293 KCC2, thallium flux, secondary assay; normalised thallium flux (F/F0 slope) at 10 µM; AID 1713, 2009; FluoZin2 fluorescence; hits give high values; 3,700 compounds, 15% hits; shares compounds with KCC2 mod;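 active = thallium flux slope above the same plate's solvent-only control mean plus 3 SD; inconclusive = the two replicate wells disagree; inactive = no significant difference from solvent-only control wells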
KCC2 bumet counter: thallium flux persisting under bumetanide in KCC2 cells, confirmation, counter-screen for KCC2 modulator project, cell-based, HEK293 KCC2, FluoZin2, secondary assay 3 | shares compounds with KCC2 mod | HEK293-KCC2 + bumetanide/ouabain; hits give high values | normalized thallium flux at 10 µM | 3,700 compounds, 49% hits;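 active = thallium entry rate above the same plate's blocked-transporter control wells by more than 3 SD; inconclusive = the two repeat wells disagree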;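 also: raw slope of fluorescence over initial fluorescence between 10 and 20 s after thallium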
KCC2 sec2: KCC2 modulators without ouabain present, confirmation, cell-based, HEK293 KCC2, thallium flux, FluoZin2, secondary assay 2. normalized thallium flux at 10 µM. AID 1715, 2009. shares compounds with KCC2 mod. 3,700 compounds, 23% hits. thallium flux FluoZin2 fluorescence; actives lie on both sides; F/F0 rise rate, 10–20 s post-thallium;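 active = thallium flux slope more than 3 SD above or below the plate's solvent-only control mean, mostly below; inconclusive = the two repeat wells disagreed; inactive = no significant shift from solvent-only controls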;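 also: raw slope with 0.1% DMSO as baseline and bumetanide as block control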
HEK counter1: thallium flux modulation in parental HEK cells, confirmation, counter-screen for KCC2 modulator project, cell-based, counterscreen 1; shares compounds with KCC2 mod; HEK293 parental cells, thallium flux FluoZin2, ouabain; baseline-ratio fluorescence slope, 10–20 s after thallium; thallium flux rate (normalised fluorescence) at 10 µM; 3,700 compounds, 46% hits; AID 1716, 2009;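 active = thallium flux rate significantly above the same plate's solvent-only control wells, beyond their mean plus 3 SD; inconclusive = the two replicate wells gave conflicting results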
KCC2 ouabain: KCC2 inhibitors and activators, ouabain retest, confirmation, HEK-KCC2 cells; HEK293-KCC2, thallium flux FluoZin2 fluorescence; bidirectional: low = inhibitor, high = activator; shares compounds with KCC2 mod; raw Tl+ flux slope (below DMSO = inhibition, above = activation) at 10 µM; 3,700 compounds, 48% hits;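 active = thallium flux slope beyond 3 SD from same-plate DMSO control mean in most replicates, usually higher, sometimes lower; inconclusive = repeat tests gave conflicting results; inactive = no significant difference from controls in most replicates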;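 also: slope of initial-normalized fluorescence between seconds 10 and 20 after thallium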
HEK counter2: native HEK Tl+ uptake effects, second counter-screen – HEK cells, counterscreen 2, counter-screen for KCC2 modulator project, confirmation. thallium flux slope at 10 µM. 3,700 compounds, 33% hits. AID 1718, 2009. shares compounds with KCC2 mod. HEK293 parental, thallium flux FluoZin-2 fluorescence slope;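 active = thallium flux slope above the same plate's solvent-control mean plus 3 SD in both duplicate wells; inconclusive = duplicate wells that disagreed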;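 also: run without ouabain in cells lacking the KCC2 cotransporter; slope of fluorescence scaled to its starting value between 10 and 20 s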
An asterisk follows results filed as active; ? = inconclusive; nt = not tested or not shown. Hits are enriched below; roughly 3.4% of the tested compounds scored in any of these assays.

SMILES | PKD1 inh | ROMK mod | KCC2 mod | DTT redox prof | Mdm2 ligase inh | p97 ATPase inh | KCC2 sec1 | KCC2 bumet counter | KCC2 sec2 | HEK counter1 | KCC2 ouabain | HEK counter2
CN(CC(=O)Nc1cc(S(=O)(=O)N2CCCC2)ccc1Cl)Cc1cccs1 | nt | nt | -5.3* | nt | -13 | -3 | ? | 0.0047 | 0.032 | 0.0034 | 0.014* | 0.011
O=C(c1cc2c(s1)-c1ccccc1S(=O)(=O)C2)N1CCN(Cc2ccccc2)CC1 | 1 | nt | -2.7 | -2 | -16 | -10 | 0.0062 | 0.0058 | 0.028 | 0.0065 | ? | 0.0093
COC(=O)c1ccccc1NC(=S)NC(=O)COc1ccc(C)cc1 | -6 | nt | 3.2 | 2 | nt | 0 | nt | nt | nt | nt | nt | nt
CCC(=O)Nc1ccc(F)c(Cl)c1 | -11 | -1.5 | -0.0029 | -3 | -17 | 4 | nt | nt | nt | nt | nt | nt
O=c1nc(Nc2cccc(Cl)c2)oc2cc(Cl)oc(=O)c12 | nt | nt | -4.5* | nt | -77 | 4 | 0.0062 | 0.0048 | 0.029 | 0.0065 | ? | 0.01
CC(C)(C)c1ccc(C(=O)Nc2ccc(NC(=O)C(=O)O)cc2)o1 | 1 | 0 | 0.16 | 0 | -10 | 2 | nt | nt | nt | nt | nt | nt
COc1ccc(NC(=O)CC2C(=O)N(C)C(=S)N2CCc2ccccc2)cc1 (centres undefined) | 2 | -1.4 | 0.081 | 0 | -10 | 2 | nt | nt | nt | nt | nt | nt
O=C(/C=C/c1cn(-c2ccccc2)nc1-c1cccs1)NCCN1CCOCC1 | nt | nt | 0.048 | nt | -9 | -4 | nt | nt | nt | nt | nt | nt
COc1ccc(C2C(C(=O)O)CC(=O)N2C2CCCCC2)cc1 (centres undefined) | 8 | 1.1 | 0.12 | 0 | -9 | -6 | nt | nt | nt | nt | nt | nt
Cc1nn(C)c(C)c1S(=O)(=O)N(CC(=O)N1CCc2ccccc2C1)c1ccc(C(C)C)cc1 | 0 | nt | nt | -2 | -9 | -5 | ? | 0.0049 | 0.025* | ? | 0.014* | 0.0094
CCOC(=O)c1c(NC(=S)NCc2ccccc2)sc2c1CCN(C(=O)OCC)C2 | nt | nt | 4.7* | nt | -18 | -9 | ? | 0.025* | 0.032 | 0.014* | 0.024 | 0.012*
O=S(=O)(c1ccccc1)C(/C=N\O)/C=C/c1ccccc1 (centres undefined) | -6 | nt | -0.57 | -1 | 5 | -2 | nt | nt | nt | nt | nt | nt
COc1ccc(OC)c(NC(=O)CSc2nnc(C3CCCCC3)n2-c2ccccc2)c1 | -1 | nt | -2.9 | 0 | nt | -9 | nt | nt | nt | nt | nt | nt
COc1ccc(CN(C(=O)c2ccc(-c3ccccc3)[nH]2)C(C(=O)NCC2CCCO2)c2ccc(C)o2)cc1 (centres undefined) | 5 | nt | nt | -7 | -14 | -5 | 0.006 | 0.0052 | 0.025* | 0.0075 | ? | 0.0099
OCc1ccccc1CNCc1ccccc1 | 7 | -0.43 | nt | 0 | -1 | 0 | 0.0097 | 0.0051 | 0.035 | 0.0079 | 0.019 | 0.011
Clc1cccc(CSc2nnc(-c3cccnc3)n2Cc2ccco2)c1 | 1 | nt | nt | 2 | -15 | 4 | nt | nt | nt | nt | nt | nt
O=C(CN1C(=O)NC2(CCCCC2)C1=O)N1CCN(S(=O)(=O)c2ccccc2)CC1 | -4 | -1.7 | 1.5 | -2 | -7 | 3 | nt | nt | nt | nt | nt | nt
COCCn1c(-c2ccc(Cl)cc2Cl)nc2c(c(=O)c3ccccc3n2C)c1=O | -12 | -0.0092 | -3.4* | 0 | -18 | 4 | 0.006 | 0.0047 | 0.024* | ? | 0.013* | 0.0096
COC(=O)C1CCN(C(=O)COC(=O)CCc2nc3ccccc3c(=O)[nH]2)CC1 | 3 | -0.051 | 4.6* | 0 | -7 | 8 | 0.0099 | 0.0072 | 0.035 | 0.0072 | 0.023 | ?
CCOc1ccc(N2C(=O)Nc3ccccc3C2(O)C(=O)NCc2ccccc2)cc1 (centres undefined) | 4 | 0.37 | nt | -1 | 16 | 6 | nt | nt | nt | nt | nt | nt
Cc1occc1C(=O)N/N=C/c1ccc(Br)s1 | -3 | -0.1 | 78* | 0 | -17 | -4 | ? | 0.03* | 0.032 | 0.036* | 0.052* | 0.022*
COc1ccc(C(=O)C2CCCN(Cc3cccc4c3OCO4)C2)cc1OC (centres undefined) | 8 | -0.12 | -0.47 | -1 | -5 | 1 | nt | nt | nt | nt | nt | nt
O=C(OCC(=O)N1CCc2ccccc2C1)c1ccc(N2CCOCC2)c([N+](=O)[O-])c1 | 13 | nt | -4.3* | 0 | -4 | 0 | 0.0056 | 0.005 | 0.022* | 0.0072 | ? | 0.011
Cc1ccc(C(=O)Nc2nc(=O)n(C(=O)CC(C)C)s2)cc1 | -4 | nt | -2.2 | 2 | -10 | 3 | nt | nt | nt | nt | nt | nt
S=c1[nH]nc(-c2cccs2)n1/N=C/c1c(Cl)cccc1Cl | -5 | 0.55 | 34* | -1 | -13 | 0 | 0.019 | 0.042* | 0.03 | 0.022* | 0.029* | 0.019*
CN(C1CCS(=O)(=O)C1)S(=O)(=O)c1cccc2nsnc12 (centres undefined) | -12 | 0.51 | nt | 0 | -14 | -1 | 0.006 | 0.0046 | 0.029 | 0.0077 | 0.018 | 0.011
CN(C(=S)NC(=O)c1ccc(Br)o1)c1ccccc1 | 1 | 1 | 7.7* | 0 | -11 | -3 | 0.0065 | 0.02* | 0.04* | 0.02* | 0.031* | 0.023*
O=C(N/N=C/c1ccc([N+](=O)[O-])cc1)c1cc(C2CC2)nc2ccccc12 | nt | nt | 0.23 | nt | -19 | 0 | nt | nt | nt | nt | nt | nt
COc1ccc(-c2nnc(S/C(=C/c3ccc(Cl)cc3)C(=O)O)o2)cc1 | 2 | -1.3 | -3* | 0 | -9 | 9 | 0.0082 | 0.0055* | 0.023* | 0.0077 | 0.016* | 0.0099
O=C(COC(=O)c1ccc(Cl)c([N+](=O)[O-])c1)Nc1ccccc1OC(F)F | -4 | -0.51 | 0.54 | 0 | -7 | -3 | nt | nt | nt | nt | nt | nt
